The test system of one series is bone marrow. Briefly: In vivo micronucleus assay. As to conditions: 20 mg/kg bw once by oral gavage. Also on record: species or system rat. The gist of the method:
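Female rats were dosed twice by oral gavage, 24 h apart, with vehicle or 87.5, 175 or 350 mg/kg bw. Cyclophosphamide 20 mg/kg bw was given once by gavage as positive control. Five groups of five animals. Micronuclei and the PCE/NCE ratio were scored.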

Series [1] is described as follows: Residues of EQ and metabolites/TPs in piglet tissues. In kind it is in vivo. As to conditions: piglets.
The nature of series [2]: Residues of EQ and metabolites/TPs in cattle tissues. The class given is in vivo.
For series [3] the following is noted: ref Regulation (EC) No 1272/2008; cited from earlier work.

This is an account of results in publication PMC8892239 (EFSA Journal, 2022).

On to `O=P1(N(CCCl)CCCl)NCCCO1` (stereo not drawn) [Cyclophosphamide, cyclophosphamide], for which the “number of micronuclei (positive control)” value in the series with bone marrow is reported as “statistically significant increase”.
`CCOC1=CC(=O)C2=NC(C)(C)C=C(C)C2=C1` [Metabolite A, 6‐ethoxy‐2,2,4‐trimethyl‐quinolin‐8‐one]: the residue in muscle entry is reported as “˂ LOQ” in series [1] (control feed (0 mg EQ/kg), 42 days, mean ± SD, LOQs as above) and “˂ LOQ” in series [1] (feed with 50 mg EQ/kg for 42 days, LOQs 1.5 to 2 µg EQ, EQDM, metabolite A/kg, 0.5 µg EQI/kg). Moreover, the concentration at 42 days in series [2] (Holstein, bovine, liver, oral, 50 mg EQ/kg complete feed) was 121 ng/g. In addition, the “residue in muscle, highest value” in series [2] (cattle, control (0 mg EQ/kg feed), 42 days, LOQs as above) was “˂ LOQ”.
In the case of `CCOc1ccc(N)cc1` [p‐phenetidine], in series [3], the “germ cell mutagenicity classification” value is given as “Muta. 2”.
